Test results from publication PMC11605122 (Nature Communications, 2024).

Experiments:
[1] = body weight, HFD-fed; type: in vivo, mouse
[2] = energy expenditure; type: in vivo, mouse; settings: DIO mice, G49, day 3, light and dark phases
In short: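 Mice entered metabolic cages 2 days before the first s.c. dose, which was given every 2 days. Indirect calorimetry parameters were then recorded for the following 3 days.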

[3] = tested on: eWAT stromal vascular fraction; assay: immune cell populations in eWAT SVF; type: in vivo, mouse
In short: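 eWAT was digested, stopped with EDTA, filtered at 100 µm and red cells lysed in ACK. The SVF was stained 20 min at RT in FACS buffer (1 mM EDTA, 25 mM HEPES, 1% FBS in PBS) with a panel including CD45, CD11b, F4/80, Ly6G, CD11c, CD206, SiglecF, T/NK markers and IL-4, or isotype controls. Acquisition was on a FACSCanto II.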

[4] = eWAT and iWAT weight; type: in vivo, mouse
[5] = plasma TGs; type: in vivo, mouse; settings: DIO mice, G49, time course
In short: (§1)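 Plasma ALT was read with Reflotron strips and plasma TGs by colorimetric assay. Serum FGF21 and plasma adiponectin and insulin were measured by ELISA.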

[6] = plasma/serum FGF21; type: in vivo, mouse; settings: DIO mice, G49
In short: as §1

[7] = MRI body composition, total/visceral fat, lean mass; type: in vivo, mouse
[8] = tested on: brown adipocytes; assay: fatty acid oxidation in brown adipocytes; type: cell-based, mouse; settings: G49, brown adipocytes
In short: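 Palmitate oxidation to CO2 and to acid-soluble material (acyl-carnitine, Krebs cycle intermediates, acetyl-CoA) was measured in primary hepatocytes or differentiated brown adipocytes, with or without 500 nM test compound.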

[9] = plasma ALT; type: in vivo, mouse; settings: DIO mice
In short: as §1

[10] = BAT skin temperature; type: in vivo, mouse
[11] = plasma FFAs; type: in vivo, mouse; settings: for plasma FFA elevation: DIO mice
[12] = tested on: mouse adipocytes from eWAT; assay: lipolysis; type: cell-based; settings: isolated adipocytes from eWAT, 500 nM G49, 4 h
[13] = tested on: BAT explants; assay: OCR in BAT explants; type: in vivo, mouse; settings: BAT explants of mice treated with G49 for 3 days
In short: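 BAT explants came from DIO mice given test compound or vehicle for 72 h. OCR was run as a Seahorse Mito Stress assay with 2 µM oligomycin A, 2 µM FCCP, then 10 µM rotenone plus 10 µM antimycin. OCR (pmol/min) came from O2 tension over time.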

[14] = peptide concentration in plasma; type: in vivo, mouse; settings: DIO mice, 24 h post-injection, 100 nmol/kg s.c., n = 5; cAMP bioassay
In short: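 Plasma activity was read in a cAMP assay on CHO cells expressing human GLP-1R, in HBSS pH 7.4 with 25 mM HEPES, 0.1% BSA and 0.5 mM IBMX. Serial dilutions were run in duplicate for 30 min at RT with HTRF detection. Standards were reference peptide spiked into 0.2% (final) naïve plasma. Sample ratio = sample EC50/reference EC50; concentration = known top concentration/ratio.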

[15] = liver histology; type: in vivo, mouse; settings: DIO mice
[16] = fatty acid oxidation in liver tissue; type: in vivo, mouse; settings: DIO mice, G49, 72 h
In short: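 Frozen liver (30 mg) was homogenised in cold STE buffer (25 mM Tris-HCl, sucrose, 1 mM EDTA, pH 7.4), sonicated 10 s and spun at 420 × g for 10 min at 4 °C. The supernatant was used for the oxidation reaction. Radioactive acid-soluble metabolites were counted by scintillation and expressed as nmol/g liver/h.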

[17] = tested on: pancreatic islets from DIO mice; assay: ex vivo glucose-stimulated insulin secretion; type: cell-based, mouse; settings: 500 nM G49, 1 or 24 h
In short: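 Islets were plated at 100 per 3 mL and treated the next day with 500 nM test compound for 1 or 24 h. After 1 h preincubation in KRB (2.8 mM glucose, 0.25% BSA, pH 7.4, 37 °C), batches of 3 islets were stimulated 1 h with 2.8 or 16.7 mM glucose. Insulin was measured by ELISA and normalised per islet; n = 4 mice.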

[18] = blood glucose; type: in vivo, mouse
In short: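 DIO mice were fed 60%-fat HFD from 8 weeks of age, for 12 weeks (males) or 24 weeks (females); one male cohort was housed at 30 °C. The test compound was given s.c. every 2 days in 50 mM sodium phosphate/300 mM mannitol pH 6.9. Glucose and ketone bodies were read in tail-vein blood.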

[19] = gene expression in mouse tissues/SVF; type: in vivo

In the case of “HSQGTFTSDYSKYLEEEAVRLFIC (40 kDa PEG) WLMNT-amide acetate salt [G49]”, the body weight ([1]; Adipoq−/− DIO mice, G49, 3–7 days) is reported as “body weight stabilized in the period of 3–7 days in Adipoq^−/− mice”, the body weight ([1]; DIO female mice, G49, 1 week) is reported as “Body weight loss in the absence of a reduction in cumulative food intake” and the body weight ([1]; DIO mice, G49 + Ex9-39 + GCGRant) is reported as “failed to decrease body weight in the presence of both antagonists”. The body weight loss ([1]; DIO mice, G49 without ATGLi, 72 h) was 11.8 ± 0.51%, the body weight loss ([1]; DIO mice, G49 without antagonist, day 7 (antagonist experiment)) was 23.2 ± 1.45% and the body weight ([1]; FGF21Alb-KO mice, HFD, G49, 3–7 days) was “body weight stabilized in G49-treated FGF21^Alb-KO mice in the period of 3–7 days”. For the same sequence, the body weight ([1]; UCP1−/− mice, HFD, G49, beyond 72 h) was “did not lose weight beyond this time-point”, the “effect in lean mice” value ([1]; lean mice, G49) was “mild and changes were found only in the short-term body weight loss, the early lipolytic response and the reduction of eWAT” and the body weight loss ([1]; male DIO mice, G49 20 nmol/kg, 1 week) was 6.9 ± 0.89%. The body weight loss ([1]; male mice, normal cycle, G49, 1 week) was 16.1 ± 0.72%, the body weight loss ([1]; male mice, reversed light/dark cycle, G49, 1 week) was 20.1 ± 0.49% and the energy expenditure [2] was “a significant increase in EE”. The eWAT beiging signature ([3]; DIO mice, G49 + ATGLi, 6 h) was “absence of the eWAT beiging signature”, the “beige immune signature of SVF” value ([3]; DIO mice, G49 + GCGRant, 6 h) was “loss of the beige immune signature of the SVF” and the “Cd206+/Cd11c+ ratio in neutrophils” value ([3]; SVF of eWAT, G49, 6 h) was “increased the Cd206^+/Cd11c^+ ratio”. For the same sequence, the “M2 and M1 macrophages” value ([3]; SVF of eWAT, G49, 6 h) was “increase in M2 (Cd206^+) subpopulation, concomitantly with a decrease in M1 (Cd11c^+) cells”, the “eosinophils (SiglecF+/Cd11b+/Cd11c−)” value ([3]; SVF of eWAT, G49, 6 h) was “infiltration of eosinophils” and the “neutrophil infiltration (Cd11b+Ly6g+)” value ([3]; SVF of eWAT, G49, 6 h) was “reduction in neutrophil infiltration”. For the same sequence, the “fat depots (eWAT, iWAT)” value ([4]; DIO mice, G49 + ATGLi, 72 h) was “without reduction in fat depots”, the “eWAT and iWAT depots” value ([4]; FGF21Alb-KO mice, G49, 1 week) was “a partial reduction of eWAT and iWAT depots” and the “circulating TGs” value [5] was “reached maximal levels at 24 h and decreased to basal levels at 48 h post-G49 treatment”. For the same sequence, the “liver Fgf21 expression and FGF21 plasma levels” value [6] was “reached significant increases at 12 h post-first G49 dose”, the visceral fat ([7]; Adipoq−/− mice, G49, 1 week, vs Adipoq+/+) was “lower reduction in visceral fat” and the “total and visceral adiposity” value ([7]; DIO mice, G49 + GCGRant, 6 h) was “abolished the acute effects of G49 in reducing total and visceral adiposity at 6 h post-injection”. For the same sequence, the “adiposity, fat mass, eWAT and iWAT weight” value ([7]; DIO mice, G49 with antagonists, alone or in combination, day 7) was “its administration with antagonists, either alone or in combination, totally blocked this effect”, the “Cpt1b expression and FAO” value [8] was “increased Cpt1b gene expression and FAO” and the ALT elevation ([9]; G49 + GCGRant, 6 h) was “hepatic lipid overload and ALT elevation were not observed”. For the same sequence, the ALT activity ([9]; G49, 6 h) was “an increase in lipid accumulation analyzed by H&E and oil-red O staining of liver sections, liver-to-body weight ratio, and alanine aminotransferase (ALT) activity”, the BAT temperature ([10]; Adipoq−/− mice, G49) was “G49-mediated increase in BAT temperature was reduced” and the BAT temperature ([10]; DIO mice, G49 + ATGLi, 72 h) was “suppression of G49 effects on UCP1 expression and BAT temperature”. For the same sequence, the BAT temperature ([10]; FGF21Alb-KO mice, G49 plus recombinant murine FGF21) was “markedly increased UCP1 protein levels and BAT temperature”, the BAT activation ([10]; UCP1−/− mice, G49, 1 week) was “no features of BAT activation were found” and the “plasma FFA elevation” value ([11]; G49 + Ex9-39, 6 h) was “retained its effect in elevating FFAs in the presence of Ex9-39”. For the same sequence, the “plasma FFA elevation” value ([11]; G49 + GCGRant, 6 h) was “abolished the acute effects of G49 in reducing total and visceral adiposity at 6 h post-injection and FFA elevation”, the “plasma FFAs” value ([11]; UCP1−/− mice, G49, 6 h) was “showed elevations in FFAs (at 6 h)” and the “plasma FFAs” value ([11]; irradiated DIO mice, G49, 6 h) was “the elevation of FFAs was preserved”. The “plasma FFAs” value ([11]; lean Gcgr−/− mice, single injection of G49, 1–6 h) was “did not elevate plasma FFAs at 1–6 h in Gcgr^−/− mice”, the “lipolysis at 6 h and 1 h” value ([11]; lean or DIO mice, G49) was “increased lipolysis at 6 h, but not at 1 h post-injection” and the “glycerol and FFA release” value [12] was “increased glycerol and FFA release”. The “basal and maximal respiration” value [13] was “increased basal and maximal respiration in BAT explants”, the peptide plasma level [14] was 121.7 ± 12.88 nM and the hepatic lipid overload ([15]; G49 + ATGLi, 6 h) was “absent in mice co-treated with ATGLi”. For the same sequence, the “lipid accumulation, liver sections” value ([15]; G49, 6 h) was “an increase in lipid accumulation”, the “hepatic fatty acid oxidation” value [16] was “concomitant increase in hepatic Cpt1a and Ppara mRNAs (Fig. 3J) and fatty acid oxidation (FAO)” and the insulin secretion [17] was “also observed by ex vivo treatment of pancreatic islets from DIO mice with G49”. For the same sequence, the “blood glucose and adiposity” value ([18]; female DIO mice, G49, 1 week) was “efficacy of G49 in reducing blood glucose and adiposity was also found in female mice”, the “blood glucose and adiposity” value ([18]; male DIO mice at thermoneutrality (30 °C), G49) was “in male mice housed at thermoneutrality” and the “hepatic Cpt1a and Ppara mRNAs” value ([19]; DIO mice, G49) was “concomitant increase in hepatic Cpt1a and Ppara mRNAs”. The “hepatic Srebf1 and Fasn mRNA” value ([19]; DIO mice, G49 + ATGLi, 6 h) was “Srebf1 and Fasn mRNAs were reduced”, the “liver Fgf21 mRNA upregulation” value ([19]; DIO mice, G49 + ATGLi, 72 h) was “G49-mediated Fgf21 mRNA upregulation in the liver was also abolished” and the “hepatic Fasn and Srebf1 mRNA” value ([19]; DIO mice, G49 + GCGRant, 6 h) was “reduced by the presence of GCGRant”. For the same sequence, the “thermogenic-related genes in BAT” value ([19]; DIO mice, G49, 1 week) was “increase in thermogenic-related genes (Cpt1b, Dio2, CoxIVi1, Ucp1, Th, Fgf21)”, the “Th mRNA in BAT” value ([19]; DIO mice, G49 with blockade of GCGR) was “maintained G49-mediated increase in Th mRNA levels” and the “Fgf21 mRNA in BAT” value ([19]; FGF21Alb-KO mice, G49, 72 h) was “Fgf21 mRNA upregulation was not observed in BAT”. The “Fgf21 mRNA in eWAT and iWAT” value ([19]; FGF21Alb-KO mice, G49, 72 h) was “Fgf21 mRNA levels were upregulated in eWAT and iWAT”, the “Th and cytokine mRNA in SVF” value ([19]; SVF of eWAT, G49, 6 h and 24 h) was “an increase of Th mRNA at 6 h and a peak of Il14, Il10, and Il13 that declined at 24 h post-G49 treatment” and the “angiogenesis and beiging-related genes” value ([19]; eWAT, G49, 1 week) was “Increases in angiogenesis (Vegf) and beiging-related genes (Cidea, Prdm16, CoxIVi1, Ucp1, Th, Cpt1a)”. The “M2 markers and Th mRNA” value ([19]; eWAT, G49, 6 h) was “upregulated mRNA levels of M2 markers (Arg1, Il10, Tgfb) as well as Th”, the “Acta2, Tgfb, Mmp9 mRNA” value ([19]; eWAT, G49, 6 h and day 7) was “transient increase in Acta2, Tgfb, and Mmp9 mRNA levels that declined at day 7” and the “Srebf1 and Fasn mRNA” value ([19]; liver, DIO mice, G49, 6 h) was “both were elevated at 6 h post-G49 treatment”.
